In general, Ki refers to a measure of affinity in units of concentration, obtained from inhibition or displacement. By inhibition is commonly meant the share of the control response that was lost under treatment.

Data on 10 compounds can be found in ChEMBL document CHEMBL1671834, “Novel 3-aryl indoles as progesterone receptor antagonists for uterine fibroids” (ACS Med Chem Lett, 2011).

SMILES strings stand for the structures. A value given as a limit tells only on which side of the number the result lay.

For one test, the target named is T1, Androgen receptor (Homo sapiens, UniProt P10275).
T1 sequence (P10275 whole entry): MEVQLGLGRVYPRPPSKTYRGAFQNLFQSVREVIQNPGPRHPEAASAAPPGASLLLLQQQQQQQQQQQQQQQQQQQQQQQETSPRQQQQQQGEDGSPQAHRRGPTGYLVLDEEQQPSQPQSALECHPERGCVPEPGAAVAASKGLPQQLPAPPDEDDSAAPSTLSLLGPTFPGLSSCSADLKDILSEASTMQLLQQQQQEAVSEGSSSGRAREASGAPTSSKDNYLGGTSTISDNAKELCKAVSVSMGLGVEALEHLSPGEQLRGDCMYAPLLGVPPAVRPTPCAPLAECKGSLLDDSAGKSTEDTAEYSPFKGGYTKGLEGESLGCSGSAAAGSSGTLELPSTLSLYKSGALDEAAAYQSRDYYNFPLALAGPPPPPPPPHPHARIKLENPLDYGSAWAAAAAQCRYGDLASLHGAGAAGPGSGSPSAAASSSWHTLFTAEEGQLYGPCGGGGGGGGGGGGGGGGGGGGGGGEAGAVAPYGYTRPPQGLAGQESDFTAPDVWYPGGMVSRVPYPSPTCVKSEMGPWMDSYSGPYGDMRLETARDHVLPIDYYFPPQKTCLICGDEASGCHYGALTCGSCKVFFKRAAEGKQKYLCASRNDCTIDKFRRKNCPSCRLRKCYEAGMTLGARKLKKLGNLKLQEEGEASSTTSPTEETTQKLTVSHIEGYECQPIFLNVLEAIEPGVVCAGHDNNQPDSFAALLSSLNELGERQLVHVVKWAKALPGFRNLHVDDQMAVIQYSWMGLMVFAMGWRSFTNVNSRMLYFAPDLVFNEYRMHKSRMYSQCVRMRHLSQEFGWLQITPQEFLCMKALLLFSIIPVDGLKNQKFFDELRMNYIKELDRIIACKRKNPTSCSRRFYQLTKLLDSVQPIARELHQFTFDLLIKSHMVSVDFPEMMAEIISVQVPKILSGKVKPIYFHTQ
Put plainly: Displacement of [3H]methyltrienolone from human androgen receptor expressed in HEK293 cells. Type of test: cell-based. On the technique in general: In a radioligand displacement assay an active substance lowers the binding of a labelled ligand.

For test [1], the target named is T2, Progesterone receptor (Homo sapiens) (UniProt P06401).
T2 sequence (whole entry): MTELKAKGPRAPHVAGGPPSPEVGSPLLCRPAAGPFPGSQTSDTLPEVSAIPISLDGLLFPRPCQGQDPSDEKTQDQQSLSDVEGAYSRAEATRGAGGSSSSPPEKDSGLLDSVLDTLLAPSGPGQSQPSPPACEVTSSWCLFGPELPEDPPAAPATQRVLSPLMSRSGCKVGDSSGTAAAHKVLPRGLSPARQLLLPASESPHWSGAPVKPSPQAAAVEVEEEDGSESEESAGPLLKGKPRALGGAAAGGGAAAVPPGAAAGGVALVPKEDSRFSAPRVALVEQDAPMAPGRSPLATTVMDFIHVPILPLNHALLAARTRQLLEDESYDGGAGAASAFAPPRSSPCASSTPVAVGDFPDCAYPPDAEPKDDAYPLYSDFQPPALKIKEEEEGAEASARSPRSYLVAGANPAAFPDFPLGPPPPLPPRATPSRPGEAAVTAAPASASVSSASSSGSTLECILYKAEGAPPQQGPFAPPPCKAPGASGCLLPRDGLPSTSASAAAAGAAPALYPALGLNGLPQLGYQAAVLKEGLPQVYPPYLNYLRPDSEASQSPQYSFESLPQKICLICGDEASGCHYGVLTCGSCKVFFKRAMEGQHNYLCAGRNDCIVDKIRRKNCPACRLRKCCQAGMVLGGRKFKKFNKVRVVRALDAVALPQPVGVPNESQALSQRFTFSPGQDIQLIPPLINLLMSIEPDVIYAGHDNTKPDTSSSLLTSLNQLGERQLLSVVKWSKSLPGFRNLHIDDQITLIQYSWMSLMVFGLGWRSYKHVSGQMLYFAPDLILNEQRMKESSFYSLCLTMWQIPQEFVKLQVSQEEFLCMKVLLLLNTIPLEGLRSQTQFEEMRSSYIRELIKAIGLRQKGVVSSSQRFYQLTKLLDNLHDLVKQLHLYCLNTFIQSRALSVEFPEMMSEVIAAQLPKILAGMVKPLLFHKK
The test is described as follows: Antagonist activity at human progesterone receptor expressed in HEK293 cells assessed as inhibition of […]-induced transcriptional activity by GRE-driven luciferase reporter gene assay relative to untreated control. It is filed as functional, cell-based. Also noted: concentration or dose not given beside the values. The conditions noted are these: concentration not given here. Summed up: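 Transcription assay in HEK293 cells cotransfected with full-length human receptor. Values are geometric means of at least duplicate determinations.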
For orientation: In a reporter assay the amount or activity of a reporter protein is the signal.

Another test addresses T3, Glucocorticoid receptor (Homo sapiens, UniProt P04150).
T3 sequence (P04150 whole entry): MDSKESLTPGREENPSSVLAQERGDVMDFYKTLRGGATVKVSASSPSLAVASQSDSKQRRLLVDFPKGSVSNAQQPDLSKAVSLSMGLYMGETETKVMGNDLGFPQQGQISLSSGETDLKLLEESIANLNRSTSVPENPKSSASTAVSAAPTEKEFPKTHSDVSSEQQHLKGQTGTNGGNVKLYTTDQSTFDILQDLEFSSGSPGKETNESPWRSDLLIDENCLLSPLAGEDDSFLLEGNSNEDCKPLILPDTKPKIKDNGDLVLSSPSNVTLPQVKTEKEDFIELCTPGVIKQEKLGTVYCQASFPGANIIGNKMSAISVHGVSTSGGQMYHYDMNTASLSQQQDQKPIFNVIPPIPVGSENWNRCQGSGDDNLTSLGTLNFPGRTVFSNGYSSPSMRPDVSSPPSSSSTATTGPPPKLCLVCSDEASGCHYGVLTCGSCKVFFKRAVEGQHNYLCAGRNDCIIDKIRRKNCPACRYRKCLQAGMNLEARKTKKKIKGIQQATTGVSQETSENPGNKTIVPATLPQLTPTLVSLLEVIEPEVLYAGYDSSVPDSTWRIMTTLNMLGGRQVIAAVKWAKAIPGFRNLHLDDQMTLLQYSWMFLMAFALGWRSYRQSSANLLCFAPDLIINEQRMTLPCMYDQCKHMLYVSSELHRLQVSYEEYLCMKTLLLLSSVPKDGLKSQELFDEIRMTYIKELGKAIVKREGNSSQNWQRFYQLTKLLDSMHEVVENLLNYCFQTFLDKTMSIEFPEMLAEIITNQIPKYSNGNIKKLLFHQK
Put plainly: Displacement of [3H]methyltrienolone from human glucocorticoid receptor expressed in HEK293 cells. Type of test: cell-based.

On to `Cn1cc(-c2ccc(C#N)cc2)c2ccc(NS(C)(=O)=O)cc21`, for which the Ki at Androgen receptor was > 4020 nM; at Glucocorticoid receptor, > 4290 nM. The inhibition in test [1] worked out at 87.8%.
On the same counts, the results for `CC(C)n1cc(-c2ccc(C#N)cc2)c2ccc(NS(C)(=O)=O)cc21` are > 3900 nM, 1530 nM and 96.2%.
On the same counts, the results for `CCn1cc(-c2ccc(C#N)cc2)c2ccc(NS(C)(=O)=O)cc21` are 2590 nM, 927 nM and 97%.
Turning to `Cc1cc(-c2cn(C(C)C)c3cc(NS(C)(=O)=O)ccc23)ccc1C#N`, the Ki is 403 nM at Androgen receptor and 157 nM at Glucocorticoid receptor. In test [1], the inhibition turned out to be 95.8%.
The like results for `CC(C)n1cc(-c2ccc(C#N)c(F)c2)c2ccc(NS(C)(=O)=O)cc21` were, in that order, 648 nM, 523 nM and 94.9%.
On to `COc1cc(-c2cn(C(C)C)c3cc(NS(C)(=O)=O)ccc23)ccc1C#N`, for which the inhibition constant (Ki) on Androgen receptor came out at 490 nM; on Glucocorticoid receptor, 977 nM. Besides, the inhibition in test [1] worked out at 97.4%.
The like results for `CC[C@@H](C)n1cc(-c2ccc(C#N)cc2)c2ccc(NS(C)(=O)=O)cc21` were, in that order, 2550 nM, 780 nM and 96.2%.
On the same counts, the results for `CC[C@H](C)n1cc(-c2ccc(C#N)cc2)c2ccc(NS(C)(=O)=O)cc21` are 1740 nM, 1860 nM and 96.8%.
On the same counts, the results for `CC(c1ccc(F)cc1)(c1c[nH]c2c(NS(C)(=O)=O)cccc12)C1CC1` (stereo not given) are 220 nM, 6.39 nM and 91.7%.
With `COc1ccc(C(c2ccccc2)c2c[nH]c3ccccc23)cc1` (stereo not given), the values for the Ki at Androgen receptor and at Glucocorticoid receptor were 68.9 nM and 50.2 nM, respectively. Besides, the inhibition in test [1] amounted to 86.5%.
